In the array DNA melting data of Ke et al. (doi:10.1101/2024.01.08.574731) one finds folding enthalpy and Tm data, which are given here for 36 sequences.

Data set [1] can be described thus: folding enthalpy; higher = less favourable; fluorescence melt of hairpins on a sequencing array, two-state fit. The conditions noted are these: sodium 0.088 M. In a few lines:
(§1)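 Cy3 signals were normalised both to pre-quench Cy3 and to control constructs. They came from library hairpins carrying annealed Cy3 and quencher oligos on a sequenced MiSeq flow cell, imaged in 50 mM Na-HEPES pH 8.0, 25 mM NaCl, in 2.5 °C steps up to 60 °C. Bootstrapped two-state fits gave melting temperature and folding enthalpy, and four replicates were combined by inverse variance. Fitted temperatures were then raised by 9.35 °C to match UV melts.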

Data set [2] can be described thus: melting temperature; fluorescence melt of hairpins on a sequencing array, two-state fit, raised by 9.35 °C to match UV melts. The conditions noted are these: sodium 0.088 M. In a few lines:
as §1

Regarding GGCTAAACGAAAGTTGCC (((..(((....)))))), the folding enthalpy in data set [1] is -22.5 kcal/mol. In addition, in data set [2], the Tm amounted to 47.6 °C.
Take GGCTAACCGAAAGGTGCC (((..(((....)))))): in data set [1], the folding enthalpy is -22.4 kcal/mol. Further, the Tm in data set [2] came out at 53.6 °C.
As for GGCTAACGAAAGTTCGCC (((.(((....))).))), in data set [1], the folding enthalpy is -44.2 kcal/mol. Moreover, the Tm in data set [2] was determined as 52.9 °C.
For the sequence GGCTAACGAAAGTTGGCC (((.(((....))).))), in data set [1], the folding enthalpy was -44.2 kcal/mol. Besides, the Tm in data set [2] worked out at 60.1 °C.
For GGCTAACGAAAGTTTGCC (((.(((....))).))), the folding enthalpy in data set [1] is -61 kcal/mol. In data set [2], the Tm was 54.7 °C.
Take GGCTACGAAAGTAACGCC ((((((....)))..))): the folding enthalpy in data set [1] is -22.8 kcal/mol. In addition, the Tm in data set [2] is 46.1 °C.
Taken in the same sequence, the figures for GGCTACGAAAGTACAGCC ((((((....)))..))) were -26.9 kcal/mol and 48 °C.
As to GGCTACGAAAGTATGGCC ((((((....)))..))), the folding enthalpy in data set [1] was -25.7 kcal/mol. Moreover, in data set [2], the Tm was 47.3 °C.
With GGCTACGGAAACGTGGTC (.(.(((....))).).), the folding enthalpy in data set [1] was -27.8 kcal/mol. Also, in data set [2], the Tm is 42 °C.
GGCTATCGAAAGATTGCC (((.(((....))).))): the folding enthalpy in data set [1] was -41.3 kcal/mol. Moreover, the Tm in data set [2] worked out at 55.7 °C.
GGCTATGGAAACACAGCC ((((.((....)).)))): the folding enthalpy in data set [1] is -29.9 kcal/mol. Also, the Tm in data set [2] came to 43.2 °C.
For GGCTCAACGAAAGTTGCC (((..(((....)))))), in that order: -13.7 kcal/mol and 38.2 °C.
For the sequence GGCTCAGAAATGAGCC ((((((....)))))), the folding enthalpy in data set [1] was -38.9 kcal/mol. In addition, the Tm in data set [2] was determined as 67 °C.
Consider GGCTCCCGAAAGGGTGCC (((.(((....))).))), for which the folding enthalpy in data set [1] was -40 kcal/mol. Further, the Tm in data set [2] is 67.6 °C.
For GGCTCCGAAAGGAAAGCC ((((((....)))..))), in that order: -30.1 kcal/mol and 54.3 °C.
Regarding GGCTCCGAAAGGAATGCC ((((((....)))..))), the folding enthalpy in data set [1] was -26.9 kcal/mol. Further, in data set [2], the Tm amounted to 51.3 °C.
For GGCTCCGAAAGGACGGCC ((((((....)))..))), the folding enthalpy in data set [1] is -20.8 kcal/mol. Besides, the Tm in data set [2] is 51.2 °C.
As to GGCTCCGAAAGGAGCGCC ((((((....)))..))), the folding enthalpy in data set [1] was -6.52 kcal/mol. The Tm in data set [2] came out at 68.6 °C.
With GGCTCCGAAAGGAGGGCC ((((((....)))..))), the folding enthalpy in data set [1] was -15.8 kcal/mol. Moreover, the Tm in data set [2] worked out at 52.5 °C.
With GGCTCCGGAAACGGAGTC (.(((((....))))).), the folding enthalpy in data set [1] is -30.1 kcal/mol. The Tm in data set [2] came to 60.8 °C.
For the sequence GGCTCCGGAAACGGGGTC (.(.(((....))).).), the folding enthalpy in data set [1] is -25.1 kcal/mol. For the same sequence, the Tm in data set [2] came to 49 °C.
For the sequence GGCTCCTCGAAAGAGGCC (((..(((....)))))), the folding enthalpy in data set [1] was -14 kcal/mol. Moreover, in data set [2], the Tm came out at 39.5 °C.
For GGCTCGCGAAAGCGGCC (((.(((....)))))), the folding enthalpy in data set [1] is -19.2 kcal/mol. Also, the Tm in data set [2] came to 66.5 °C.
For GGCTCGGGAAACTGGGCC (((.(.(....).).))), in that order: -36.7 kcal/mol and 48.9 °C.
Take GGCTCTCGAAAGAGCGCC (((.(((....))).))): the folding enthalpy in data set [1] was -34.6 kcal/mol. Moreover, the Tm in data set [2] worked out at 56.4 °C.
Take GGCTGAACGAAAGTTGCC (((..(((....)))))): the folding enthalpy in data set [1] was -24.6 kcal/mol. For the same sequence, the Tm in data set [2] amounted to 46.9 °C.
Regarding GGCTGAGGAAACCCAGCC (((((.(....).))))), the folding enthalpy in data set [1] is -41.9 kcal/mol. Besides, the Tm in data set [2] turned out to be 55 °C.
For the sequence GGCTGAGGAAACTCAACC ((.((((....)))).)), the folding enthalpy in data set [1] is -32.5 kcal/mol. For the same sequence, in data set [2], the Tm worked out at 41.2 °C.
With GGCTGCGAAAGCACGCC ((((((....))).))), in data set [1], the folding enthalpy is -29.6 kcal/mol. Also, the Tm in data set [2] was 65.2 °C.
For GGCTGCGAAAGCATGCC ((((((....))).))), in that order: -21.6 kcal/mol and 66.7 °C.
Taken in the same sequence, the figures for GGCTGCGAAAGCATTGCC ((((((....)))..))) were -19.5 kcal/mol and 52.8 °C.
For GGCTGCGGAAACGTAGCC ((((.((....)).)))), the folding enthalpy in data set [1] was -50.1 kcal/mol. The Tm in data set [2] was found to be 61 °C.
GGCTGGCGAAAGCCCGCC (((.(((....))).))): in data set [1], the folding enthalpy is -22.6 kcal/mol. The Tm in data set [2] was found to be 63 °C.
With GGCTGGGGAAACCCAGTC (.(((((....))))).), the folding enthalpy in data set [1] was -41.6 kcal/mol. For the same sequence, in data set [2], the Tm was 55.8 °C.
Take GGCTGGGGAAACTCAGCC (((((.(....).))))): the folding enthalpy in data set [1] was -38.7 kcal/mol. Also, the Tm in data set [2] came to 57 °C.
As to GGCTGTGGAAACACAGTC (.(((((....))))).), in data set [1], the folding enthalpy was -28.2 kcal/mol. Further, in data set [2], the Tm is 54.2 °C.
